Laboratory results reported in ChEMBL document CHEMBL3045438, “Synthesis and fungicidal evaluation of novel chalcone-based strobilurin analogues” (2007).

Experiments:
Assay type in all cases: functional
Botrytis cinerea = test: Antifungal activity against Botryotinia fuckeliana assessed as fungicidal activity at 200 mg/L (beneficial crop - cucumber)
Method in brief: (§1)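 In vivo preventive test on cucumber as host plant.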

Podosphaera fuliginea = test: Antifungal activity against Podosphaera fuliginea assessed as fungicidal activity at 200 mg/L (beneficial crop - cucumber); method in brief: as §1
Rhizoctonia solani = test: Antifungal activity against Rhizoctonia solani assessed as fungicidal activity at 200 mg/L (beneficial crop - cucumber); method in brief: as §1
[1] = system: Pseudoperonospora cubensis; test: Antifungal activity against Pseudoperonospora cubensis assessed as fungicidal activity at 200 mg/L (beneficial crop - cucumber); method in brief: as §1

SMILES	inhibition at 200 µg/mL (Botrytis cinerea) [%]	inhibition at 200 µg/mL (Podosphaera fuliginea) [%]	inhibition at 200 µg/mL (Rhizoctonia solani) [%]	inhibition at 200 µg/mL [1] [%]
CO/C=C(/C(=O)OC)c1ccccc1COc1cccc(C(=O)/C=C/c2ccc(Br)cc2)c1	0	45	0	94
CO/C=C(/C(=O)OC)c1ccccc1COc1ccccc1C(=O)/C=C/c1ccc(OC)c(OC)c1	0	0	0	0
CO/C=C(/C(=O)OC)c1ccccc1COc1ccc(Cl)cc1C(=O)/C=C/c1ccc(Cl)cc1	21	86	0	0
CO/C=C(/C(=O)OC)c1ccccc1COc1ccccc1C(=O)/C=C/c1ccc(Cl)cc1	0	0	0	0
CO/C=C(/C(=O)OC)c1ccccc1COc1cccc(C(=O)/C=C/c2ccco2)c1	16	0	0	0
CO/C=C(/C(=O)OC)c1ccccc1COc1ccc(C(=O)/C=C/c2ccc(F)cc2)cc1	0	0	23	100
CO/C=C(/C(=O)OC)c1ccccc1COc1ccc(C(=O)/C=C/c2cccc(OC)c2)cc1	0	0	20	86
CO/C=C(/C(=O)OC)c1ccccc1COc1ccc(Cl)cc1C(=O)/C=C/c1ccc(C)cc1	0	0	0	0
CCc1ccc(/C=C/C(=O)c2cccc(OCc3ccccc3/C(=C\OC)C(=O)OC)c2)cc1	0	78	0	100
CO/C=C(/C(=O)OC)c1ccccc1COc1ccc(C(=O)/C=C/c2ccc(Cl)cc2Cl)cc1	0	78	27	67
CO/C=C(/C(=O)OC)c1ccccc1COc1cccc(C(=O)/C=C/c2ccccc2)c1	0	0	0	96
CO/C=C(/C(=O)OC)c1ccccc1COc1ccc(C(=O)/C=C/c2ccc(OC)c(OC)c2)cc1	0	0	0	11
CO/C=C(/C(=O)OC)c1ccccc1COc1cccc(C(=O)/C=C/c2ccc(Cl)c(Cl)c2)c1	0	0	0	0
CCOc1ccc(/C=C/C(=O)c2ccc(OCc3ccccc3/C(=C\OC)C(=O)OC)cc2)cc1	0	0	0	59
CO/C=C(/C(=O)OC)c1ccccc1COc1ccc(C(=O)/C=C/c2ccccc2Cl)cc1	0	0	0	100
CO/C=C(/C(=O)OC)c1ccccc1COc1ccc(C(=O)/C=C/c2ccco2)cc1	0	0	0	0
CO/C=C(/C(=O)OC)c1ccccc1COc1cccc(C(=O)/C=C/c2ccc(OC)cc2)c1	0	0	0	95
CCc1ccc(/C=C/C(=O)c2ccc(OCc3ccccc3/C(=C\OC)C(=O)OC)cc2)cc1	0	56	69	15
CO/C=C(/C(=O)OC)c1ccccc1COc1ccc(C)cc1C(=O)/C=C/c1ccc(Cl)cc1	0	0	0	89
CO/C=C(/C(=O)OC)c1ccccc1COc1ccccc1C(=O)/C=C/c1cccc(Cl)c1	0	0	0	39
CO/C=C(/C(=O)OC)c1ccccc1COc1ccccc1C(=O)/C=C/c1ccc(C)c(C)c1	0	0	0	0
CO/C=C(/C(=O)OC)c1ccccc1COc1ccccc1C(=O)/C=C/c1ccc(Br)cc1	0	0	0	0
CO/C=C(/C(=O)OC)c1ccccc1COc1ccc(C(=O)/C=C/c2ccc(Br)cc2)cc1	0	0	0	56
